Rows were chosen to be rich in hits. Some 2.8% of all compounds tested hit in one or more screens of this group.
Jurkat tox 60K = cytotoxicity toward Jurkat cells | Jurkat E6.1 viability, ATP luminescence, 48 h | inhibition, % at 4 µM | actives 1.2% (n = 56,000) | AID 463;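 active = inhibition above the mean inhibition of all tested compounds plus 3 SD, cut at about 28% in these data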
SF-1 act = activators of human nuclear receptor SF-1. actives 1.9% (n = 65,000). AID 522. Q13285. CHO-K1 Gal4-SF-1 LBD luciferase reporter; % increase over DMSO SF-1-specific signal. activation, % at 10 µM;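 active = activation above the mean activation of all tested compounds plus 3 SD, cut at about 50% in these data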
Target sequence (Q13285 whole entry, looked up, the tested form may be a part): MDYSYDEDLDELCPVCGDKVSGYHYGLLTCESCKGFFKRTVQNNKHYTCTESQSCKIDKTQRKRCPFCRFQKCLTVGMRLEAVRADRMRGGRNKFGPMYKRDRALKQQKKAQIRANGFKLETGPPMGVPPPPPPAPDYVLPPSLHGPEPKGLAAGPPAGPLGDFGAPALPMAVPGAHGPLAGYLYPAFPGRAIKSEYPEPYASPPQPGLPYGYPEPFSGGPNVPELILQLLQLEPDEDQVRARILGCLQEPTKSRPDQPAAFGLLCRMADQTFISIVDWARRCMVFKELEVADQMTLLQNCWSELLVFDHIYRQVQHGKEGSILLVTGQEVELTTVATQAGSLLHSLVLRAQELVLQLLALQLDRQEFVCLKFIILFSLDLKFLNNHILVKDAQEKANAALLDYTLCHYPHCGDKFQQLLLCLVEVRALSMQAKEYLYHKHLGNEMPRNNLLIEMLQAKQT
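Material: Transient Gal4-SF-1 LBD reporter, CHO-K1 | Input: 4,000 cells/well | Dosing: One dose, 10 µM compound, 1% DMSO | Incubation: 20 h compound treatment, 37 °C | Detection: SteadyLite luciferase luminescence | Evaluation: Percent activation relative to DMSO median and mock-transfected background | Benchmarks: DMSO-treated SF-1-transfected cells as negative, DMSO-treated mock-transfected cells lacking SF-1 as background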
RORA act = RORA (human) activation; P35398; CHO-K1 Gal4-RORA LBD luciferase reporter, luminescence; percent increase over mock-subtracted basal signal; AID 560; actives 1.5% (n = 65,000); activation, % at 10 µM;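 active = activation above the mean of all tested compounds plus 3 SD, cut at about 49% in these data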;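 note: 0% = DMSO-treated RORA cells and 100% = added signal equal to DMSO minus mock-transfected cells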
MT1-MMP txn act = MT1-MMP promoter transcription activation; HT1080 MT1-MMP promoter luciferase reporter, luminescence, overnight; active compounds read high; activation factor at 10 µM; actives 0.16% (n = 86,000); AID 750;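 active = activation factor of at least 2 for MT1-MMP transcription at 10 µM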
HEK293 NFkB inh = inhibitors of the PMA/ionomycin-induced NF-kB reporter in HEK293 cells. HEK-293 NF-kB luciferase reporter, luminescence. inhibition, % at 3 µM. actives 0.21% (n = 62,000). AID 465;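 active = inhibition above the mean of all tested compounds plus 3 SD, cut at about 40% in these data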;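 note: 0% = stimulated DMSO wells and 100% = 10 µM reference inhibitor 5653914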
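System: NF-kB luciferase reporter HEK-293 cells | Replication: Single test | Control set: DMSO vs reference inhibitor | Evaluation: % inhibition | Schedule: 1 h pretreatment, 16 h stimulation, 37 °C | Probe or stimulus: PMA with ionomycin | Compound dosing: One dose, 3 µM | Detection: Luciferase luminescence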
Starred values were filed as active, the others as inactive; . = no result given.

SMILES | Jurkat tox 60K | SF-1 act | RORA act | MT1-MMP txn act | HEK293 NFkB inh
Cc1sc2c(c1C)CN(Cc1ccco1)CN2C(=O)c1ccccc1 | -7 | 22 | 20 | 2.1* | 0
CCOC(=O)Nc1ccc2c(C)cc(=O)oc2c1 | -15 | 56* | 53* | 1.5 | -8
COc1cc(NC(=O)c2cc(-c3cccs3)on2)cc(OC)c1OC | 64* | 19 | 14 | 1.1 | -8
CN1CCN(CCC(=O)N2c3ccccc3Sc3ccc(C(F)(F)F)cc32)CC1 | . | . | . | 1.1 | .
CC(=O)Nc1ccc(S(=O)(=O)N2CCC(NC(=O)c3ccco3)CC2)cc1 | 1 | -6 | 38 | 1.1 | 3
COc1cc(NC(=O)c2cc(C)on2)cc(OC)c1OC | 7 | 2 | -12 | 1.1 | 8
O=C(Nc1ccc(Br)cn1)c1ccc2nccnc2c1 | 5 | 69* | 44 | 1.8 | -32
O=C(Cn1cnc2c(oc3ccccc32)c1=O)c1ccccc1 | 0 | 61* | 93* | 1.5 | -7
COc1cccc(NC(=O)c2nnn(Cc3ccc(Br)cc3F)c2N)c1 | -3 | 2 | 58* | 1.2 | -4
COc1ccc(-c2cn3c(C)c(C(=O)Nc4cc(NC(C)=O)ccc4OC)sc3n2)cc1 | 48* | 16 | 23 | 1.1 | 24
CCN(CC)S(=O)(=O)c1ccc(NC(=O)c2ccccn2)cc1 | -10 | 55* | 49* | 1.4 | -2
CCC(=O)Nc1cccc(-c2nnc(SCC(=O)NCc3ccco3)n2C)c1 | . | -11 | -2 | 1.2 | .
CCn1ncc(C2=NOC(C(=O)NCc3ccccc3)C2)c1C (centres undefined) | 93* | 30 | 9 | 0.5 | 21
CN(C)c1ccc(CNC(=O)C2(C)C=CCN2C(=O)c2ccccc2)cc1 (centres undefined) | . | . | . | 1.1 | .
CCSc1nc2c(c(=O)[nH]1)C(c1ccccn1)C1=C(CC(C)(C)CC1=O)N2 (centres undefined) | . | -5 | 10 | 1.1 | 8
Cc1cc(N2C(=O)C3C4c5ccccc5C(c5ccccc54)C3C2=O)no1 (centres undefined) | -7 | -2 | -4 | 0.9 | 13
COC(=O)C1(Cc2ccccc2)C=C2C(=C(C(C)C)C(=O)C2C)CN1 (centres undefined) | . | . | . | 2.1* | .
CC1CC(C)CN(CCCNC(=O)C2CCCN(c3nnc(N4CCCC4=O)s3)C2)C1 (centres undefined) | 6 | 6 | -20 | 1.2 | 9
O=C(Nc1ccc2ccccc2c1)c1cccnc1 | 0 | 66* | 73* | 1.3 | -12
Cc1cc(C)nc(SCC(=O)Nc2ccc(N3CCOCC3)c(Cl)c2)n1 | 58* | -15 | -53 | 0.7 | 17
CCOC(=O)CSc1nnc(-c2ccccc2OC)o1 | -5 | 0 | -18 | 1.2 | 13
COc1cc(NC(=O)c2csc3c2CCCC3)ncn1 | 1 | 14 | 56* | 1.5 | -41
COc1ccc(C(=O)Nc2nnc(C(F)(F)F)s2)cc1 | 3 | 57* | 46 | 1.4 | -25
COc1ccc(-c2nc(-c3ccncc3)no2)cc1OC | -2 | 74* | 68* | 1.5 | 2
COC(=O)c1sc(NC(=O)c2ccco2)nc1C | 3 | 50* | 28 | 1.1 | -1
SMILES | Jurkat tox 60K | SF-1 act | RORA act | MT1-MMP txn act | HEK293 NFkB inh
Cc1cccc(NS(=O)(=O)c2cccc3nsnc23)c1 | . | . | . | 1.2 | .
COc1ccccc1C1C=C(c2ccc(C)cc2)Nc2nnnn21 (centres undefined) | 36* | 39 | 25 | 1.1 | -2
CSc1ccc(CNc2ccccn2)cc1 | 2 | 17 | 61* | 1.5 | 7
CCOC(=O)c1ccc(NC(=O)N2CCc3ccccc32)cc1 | 2 | 61* | 14 | 1.4 | -32
CN(C(=O)CSc1nnc(-c2ccco2)o1)C1CCCCC1 | -3 | 29 | 50* | 1.3 | 4
CCN(CC)C(=O)CSc1nnc(-c2ccco2)o1 | . | . | . | 1.4 | .
Clc1cc(Cl)c2nc(N3CCCC3)sc2c1 | 3 | 60* | 41 | 1.5 | -17
CCOC(=O)N1CCN(S(=O)(=O)c2ccc(C)c(C)c2)CC1 | 0 | 1 | -20 | 1.2 | 1
C=C(C)CSC1=C(C#N)C(c2ccsc2)CC(=O)N1 (centres undefined) | . | -16 | -13 | 1.1 | .
c1ccc(CNc2nc3ccccc3[nH]2)cc1 | . | 0 | -14 | 1 | 9
Cn1c(C(=O)NCc2ccccc2)cc2oc3ccccc3c21 | . | . | . | 1.1 | .
COc1ccc(CCC(=O)Nc2ccc(-c3noc(-c4ccc(OC)c(OC)c4)n3)cc2)cc1 | 4 | 75* | 14 | 1.4 | -52
CC(=O)Nc1ccc2nc(-c3ccccn3)[nH]c2c1 | 1 | 48 | 65* | 1.3 | -7
Cc1nn(C)cc1CNC(=O)c1cc2n(n1)C(C(F)(F)F)CC(c1cccs1)N2 (centres undefined) | 9 | -6 | 4 | 1 | 3
COc1ccc(OC)c2sc(N3CCCCC3)nc12 | -2 | 40 | 38 | 1.5 | -12
Cc1csc(SCC(=O)Nc2sc3c(c2C#N)CCC3)n1 | . | . | . | 1.1 | .
CCCCC(=O)Nc1ccc(NC(=O)c2ccc3c(c2)OCO3)cc1OC | -2 | 11 | 19 | 1.1 | -13
COc1ccc2nc(-c3ccccc3)[nH]c2c1 | 16 | 5 | 0 | 0.5 | -43
COCCn1c(C)cc(C(=O)COC(=O)c2ccc(NC(=O)CC#N)cc2)c1C | . | . | . | 1.2 | .
CCCCCCn1c2c(c(=N)c3c1CCC3)CCC2 | 91* | 13 | -27 | 1.2 | 11
O=C(NCCCN1CCCCC1)c1ccc2c(c1)NC(=O)C(N1CCCCC1)S2 (centres undefined) | -1 | 2 | 1 | 1 | 17
CCOc1ccccc1C1CC(=O)Nc2cc(OC)c(OC)c(OC)c21 (centres undefined) | . | 3 | -6 | . | 10
Cn1c(C(=O)NCC2CCCO2)cc2oc3ccccc3c21 (centres undefined) | 2 | 50* | 59* | 1.3 | -19
Cc1c(C(=O)NCc2cccnc2)sc2nc(-c3ccccc3)cn12 | -6 | 33 | 54* | . | 18
CCOc1ccc(-c2nc(C#N)c(NC3CC3)o2)cc1 | 9 | 9 | 63* | 1.2 | -3
SMILES | Jurkat tox 60K | SF-1 act | RORA act | MT1-MMP txn act | HEK293 NFkB inh
O=C(Nc1ccc2oc(Cc3ccc(Cl)cc3)nc2c1)c1cccnc1 | 34* | 17 | -10 | 1.1 | -10
c1ccc(-n2ncc3c(NC4CCCCCC4)ncnc32)cc1 | 4 | 91* | 77* | 1.4 | -30
O=S(=O)(c1ccc(S(=O)(=O)N2CCCC3(CCCCC3)C2)cc1)N1CCCCC1 | -4 | 6 | -2 | 1.2 | 19
CCCCNc1cc(C)nc(NCc2ccccc2)n1 | 34* | -19 | -57 | 1.4 | 15
CCOc1ccccc1C1CC(=O)Nc2cc3c(cc21)OCCO3 (centres undefined) | 95* | -11 | -24 | 0.6 | 28
N#C/C(C(=O)Oc1ccccc1)=C1\C=CC=CN1 | 2 | 35 | 58* | 1.3 | -8
Cn1cnnc1SCC(=O)Nc1ccc2nc(SCc3cccc4ccccc34)sc2c1 | . | . | . | 1.1 | .
Cn1c(-c2ccccc2)cnc1SCc1nc2ccccc2c(=O)[nH]1 | 5 | 69* | 29 | 0.9 | -38
CC1(C)NC(=O)N(CCCCOc2ccc(Br)cc2Cl)C1=O | . | . | . | 1 | .
